In ChEMBL document CHEMBL2331318, “Azide-alkyne cycloaddition en route to 1H-1,2,3-triazole-tethered 7-chloroquinoline-isatin chimeras: synthesis and antimalarial evaluation” (Eur J Med Chem, 2013):

Test system: Plasmodium falciparum
Assay: In vitro antimalarial activity against ring stage of chloroquine-resistant Plasmodium falciparum W2 cultured in medium containing 10% human serum assessed as inhibition of parasite growth after 48 hrs by YOYO-1 dye based flow cytometry
Format: functional, organism-based
Conditions: W2, 48 h
Outline: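 Ring-stage microwell cultures were exposed to a range of compound concentrations for 48 h, with 0.1% DMSO maximum and in the no-inhibitor controls. Cells were fixed in 1% formaldehyde/PBS pH 7.4 for 48 h at room temperature, then stained with 1 nM YOYO-1 in 0.1% Triton X-100/PBS. Parasitemia was counted by flow cytometry, and IC50 obtained by nonlinear regression of % control parasitemia from duplicate experiments.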

O=C1C(=O)N(Cc2cnnn2CCNc2ccnc3cc(Cl)ccc23)c2ccccc21
IC50: 3070 nM

O=C1C(=O)N(Cc2cnnn2CCNc2ccnc3cc(Cl)ccc23)c2ccc(F)cc21
IC50: 2300 nM

O=C1C(=O)N(Cc2cnnn2CCNc2ccnc3cc(Cl)ccc23)c2ccc(Cl)cc21
IC50: 1370 nM

O=C1C(=O)N(Cc2cnnn2CCNc2ccnc3cc(Cl)ccc23)c2ccc(Br)cc21
IC50: 1730 nM

Cc1ccc2c(c1)C(=O)C(=O)N2Cc1cnnn1CCNc1ccnc2cc(Cl)ccc12
IC50: 1630 nM

O=C1C(=O)N(Cc2cnnn2CCCNc2ccnc3cc(Cl)ccc23)c2ccccc21
IC50: 3850 nM

O=C1C(=O)N(Cc2cnnn2CCCNc2ccnc3cc(Cl)ccc23)c2ccc(F)cc21
IC50: 1350 nM

O=C1C(=O)N(Cc2cnnn2CCCNc2ccnc3cc(Cl)ccc23)c2ccc(Cl)cc21
IC50: 1210 nM

O=C1C(=O)N(Cc2cnnn2CCCNc2ccnc3cc(Cl)ccc23)c2ccc(Br)cc21
IC50: 1660 nM

Cc1ccc2c(c1)C(=O)C(=O)N2Cc1cnnn1CCCNc1ccnc2cc(Cl)ccc12
IC50: 1300 nM

O=C1C(=O)N(Cc2cnnn2-c2ccnc3cc(Cl)ccc23)c2ccccc21
IC50: > 5000 nM

O=C1C(=O)N(Cc2cnnn2-c2ccnc3cc(Cl)ccc23)c2ccc(F)cc21
IC50: > 5000 nM

O=C1C(=O)N(Cc2cnnn2-c2ccnc3cc(Cl)ccc23)c2ccc(Cl)cc21
IC50: > 5000 nM

O=C1C(=O)N(Cc2cnnn2-c2ccnc3cc(Cl)ccc23)c2ccc(Br)cc21
IC50: > 5000 nM

Cc1ccc2c(c1)C(=O)C(=O)N2Cc1cnnn1-c1ccnc2cc(Cl)ccc12
IC50: > 5000 nM
